Test results as given in ChEMBL document CHEMBL4033712, “Synthesis and biological evaluation of new C-12(α/β)-(N-) sulfamoyl-phenylamino-14-deoxy-andrographolide derivatives as potent anti-cancer agents” (Bioorg Med Chem Lett, 2017).

Key:
NHDF = assay: (§1) Growth inhibition of human NHDF after 72 hrs by CellTiter-Glo luminescent cell viability assay; type: cell-based; conditions: nhdf, 72 h
MDA-MB-435 = assay: Growth inhibition of human MDA-MB-435 cells incubated for 48 hrs by sulforhodamine B assay; type: functional; conditions: MDA-MB-435, 48 h; for CC50: read-out: LC50 (the source's name)
Procedure, shortened: (§2)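 NCI-60 five-dose screen at 0.01, 0.1, 1, 10 and 100 µM, 48 h incubation, sulforhodamine B end point. GI50 (50% decrease in net growth), TGI (total growth inhibition) and LC50 (net 50% loss of initial cells) taken from log concentration versus % growth inhibition curves.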

SF-295 = assay: Growth inhibition of human SF295 cells incubated for 48 hrs by sulforhodamine B assay; type: functional; conditions: SF-295, 48 h; for CC50: read-out: LC50 (the source's name)
Procedure, shortened: (§3)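 NCI 60 human tumour cell line panel, five-dose study at 0.01, 0.1, 1, 10 and 100 µM, 48 h incubation. Sulforhodamine B protein-binding dye end point. GI50 (50% decrease in net cell growth), TGI (total growth inhibition) and LC50 (net 50% loss of initial cells) read from log concentration versus % growth inhibition curves.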

SR = assay: Growth inhibition of human SR cells incubated for 48 hrs by sulforhodamine B assay; type: functional; conditions: for CC50: read-out: LC50 (the source's name); procedure, shortened: as §3
SN12C = assay: Growth inhibition of human SN12C cells incubated for 48 hrs by sulforhodamine B assay; type: functional; conditions: for CC50: read-out: LC50 (the source's name); procedure, shortened: as §3
[1] = as §1; type: cell-based; conditions: NHDF cells
Malme-3M = assay: Growth inhibition of human MALME-3M cells incubated for 48 hrs by sulforhodamine B assay; type: functional; procedure, shortened: as §2

For `C=C1CC[C@@H]2[C@](C)(COC(C)=O)[C@H](OC(C)=O)CC[C@@]2(C)[C@H]1CC(Nc1ccc(S(=O)(=O)Nc2ncccn2)cc1)C1=CCOC1=O` (stereo partly drawn), the “growth inhibition (GI)” value (NHDF) was “Non-Toxic”, the GI50 (MDA-MB-435) was 1.58 µM and the TGI (MDA-MB-435) was 3.77 µM. It also gave a CC50 (MDA-MB-435) of 9.04 µM, a GI50 (SF-295) of 6.07 µM and a TGI (SF-295) of 18.7 µM. It also gave a CC50 (SF-295) of 44.6 µM, a GI50 (SR) of 0.31 µM and a TGI (SR) of 17.2 µM. For the same molecule, the CC50 (SR) was over 100 µM, the GI50 (SN12C) was 0.43 µM and the TGI (SN12C) was 1.96 µM. It also gave a CC50 (SN12C) of 5.82 µM.
In the case of `C=C1CC[C@@H]2[C@](C)(COC(C)=O)[C@H](OC(C)=O)CC[C@@]2(C)[C@H]1CC(Nc1ccc(S(=O)(=O)Nc2ccc(Cl)nn2)cc1)C1=CCOC1=O` (stereo partly drawn), the LC50 (NHDF) is reported as 3.496358 µM, the GI50 at 72 h [1] is reported as 1.54 µM and the GI50 (MDA-MB-435) is reported as 1.4 µM. The TGI (MDA-MB-435) was 3.17 µM, the CC50 (MDA-MB-435) was 7.16 µM and the GI50 (SF-295) was 3.28 µM. For the same molecule, the TGI (SF-295) was 12.6 µM, the CC50 (SF-295) was 35.6 µM and the GI50 (Malme-3M) was 1.72 µM. It also gave a TGI (Malme-3M) of 3.9 µM, a CC50 (Malme-3M; read-out: LC50 (the source's name)) of 8.84 µM and a GI50 (SR) of 1.35 µM. For the same molecule, the TGI (SR) was 8.1 µM, the CC50 (SR) was over 100 µM and the GI50 (SN12C) was 1.25 µM. For the same molecule, the TGI (SN12C) was 3.66 µM and the CC50 (SN12C) was 12.7 µM.
For `C=C1CC[C@@H]2[C@](C)(COC(C)=O)[C@H](OC(C)=O)CC[C@@]2(C)[C@H]1CC(Nc1ccc(S(=O)(=O)Nc2nccc(C)n2)cc1)C1=CCOC1=O` (stereo partly drawn), the GI50 (MDA-MB-435) was 2.92 µM, the TGI (MDA-MB-435) was 10.4 µM and the CC50 (MDA-MB-435) was 34.2 µM. It also gave a GI50 (SF-295) of 12.4 µM, a TGI (SF-295) of 25.6 µM and a CC50 (SF-295) of 52.9 µM. It also gave a GI50 (SR) of 0.75 µM, a TGI (SR) of over 100 µM and a CC50 (SR) of over 100 µM. The GI50 (SN12C) was 2.64 µM, the TGI (SN12C) was 6.17 µM and the CC50 (SN12C) was 81.2 µM.
For `C=C1CC[C@@H]2[C@](C)(COC(C)=O)[C@H](OC(C)=O)CC[C@@]2(C)[C@H]1CC(Nc1ccc(S(=O)(=O)Nc2nccs2)cc1)C1=CCOC1=O` (stereo partly drawn), the GI50 (MDA-MB-435) was 3.29 µM, the TGI (MDA-MB-435) was 12.7 µM and the CC50 (MDA-MB-435) was 38 µM. It also gave a GI50 (SF-295) of 13.8 µM, a TGI (SF-295) of 27.2 µM and a CC50 (SF-295) of 53.8 µM. It also gave a GI50 (SR) of 1.33 µM, a TGI (SR) of over 100 µM and a CC50 (SR) of over 100 µM. The GI50 (SN12C) was 1.87 µM, the TGI (SN12C) was 4.39 µM and the CC50 (SN12C) was 14.3 µM.
`C=C1CC[C@@H]2[C@](C)(COC(C)=O)[C@H](OC(C)=O)CC[C@@]2(C)[C@H]1CC(Nc1ccc(S(=O)(=O)Nc2cc(C)on2)cc1)C1=CCOC1=O` (stereo partly drawn) gave a GI50 (MDA-MB-435) of 1.74 µM, a TGI (MDA-MB-435) of 4.37 µM and a CC50 (MDA-MB-435) of 12.5 µM. The GI50 (SF-295) was 8.13 µM, the TGI (SF-295) was 21 µM and the CC50 (SF-295) was 47.7 µM. For the same molecule, the GI50 (Malme-3M) was 1.89 µM, the TGI (Malme-3M) was 4 µM and the GI50 (SR) was 0.37 µM. For the same molecule, the TGI (SR) was 3.36 µM, the CC50 (SR) was over 100 µM and the GI50 (SN12C) was 1.73 µM. The TGI (SN12C) was 4.52 µM and the CC50 (SN12C) was 20.7 µM.
